Assay [1] has as its system Rattus norvegicus. The experiment in a line: Inhibition of the 6-OHDA-induced Hypokinesia in rat, at 50 mg/Kg sc, expressed as cumulative ambulation score. The assay is classed as functional. The gist of the method:
(§1)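 Male Sprague-Dawley rats (~280 g), anesthetized with pentobarbital, got 6-OHDA (26 µg/4 µL) bilaterally into the anterolateral hypothalamus. Four days later, only near-akinetic rats in a 36-square open field were used. Doses were free base, given sc in distilled water or Tween 80 suspension. Ambulation (all four limbs in one square) was scored in six 2-min periods at 15–120 min, then summed.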

In assay [2] the test system is Rattus norvegicus. The experiment in a line: Inhibition of the 6-OHDA-induced Hypokinesia in rat, at 50 mg/Kg sc, expressed as cumulative ambulation score; inactive. The format is functional, organism-based. In short, it runs like this: as §1
For assay [3], the system named is Rattus norvegicus. The experiment in a line: Rotational behavior induced by the compound in rat with a unilateral 6-OHDA-induced lesion of the Nigro-striatal dopamine, at 75 mg/Kg sc; duration of activity=9 hr. The assay is classed as functional.
The species entered for assay [4] is Rattus norvegicus. The assay is described as follows: Duration of activity in rat. The format is functional. The gist of the method:
(§2)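 Rats (~250 g at surgery, pentobarbital 40 mg/kg ip) received unilateral 6-OHDA (8 µg in 3 µL) to lesion the nigrostriatal pathway. At 3–4 weeks, rats turning 8–10 times/min after apomorphine 0.25 mg/kg sc were selected. They were housed singly, food-restricted to 350–400 g, dosed sc (free base) in groups of 4–8, and placed at once in automatic rotometers. Total contralateral turns (mean ± SEM) and duration of action (h) were recorded.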

Assay [5] relates to Rattus norvegicus. The experiment in a line: Rotational behavior induced by the compound in rat with a unilateral 6-OHDA-induced lesion of the Nigro-striatal dopamine, at 50 mg/Kg sc, duration of activity=6 hr. The assay is classed as functional.
Assay [6] has as its system Rattus norvegicus. The experiment in a line: Rotational behavior induced by the compound in rat with a unilateral 6-OHDA-induced lesion of the Nigro-striatal dopamine, at 25 mg/Kg sc; duration of activity=5 hr. The format is functional.
Assay [7] deals with Rattus norvegicus. The experiment in a line: Drug pretreatment vs. vehicle pretreatment; statistical analysis by Student''s t test at 0.1 mg/kg; NS-Not Significant. Further details: dose 0.1 mg/kg. The assay is classed as functional, organism-based. The gist of the method: (§3)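 Rats were unilaterally 6-OHDA-lesioned and apomorphine-screened for rotation. Haloperidol (0.1, 0.25 or 0.5 mg/kg ip) or vehicle was given 1 h before the DA agonist (75 mg/kg sc). Total contralateral turns were counted automatically in rotometers (mean ± SEM). Percent decrease was taken relative to vehicle pretreatment, with significance by Student's t test.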

Assay [8] has as its system Rattus norvegicus. The experiment in a line: Effect on dopamine agonist-induced rotation in unilaterally 6-OH-DA-lesioned rat at 0.1 mg/kg, ip; Compound 35 was injected subcutaneously at 75 mg/kg. The format is functional. In short, it runs like this: as §3
Assay [9] deals with Rattus norvegicus. The assay is described as follows: Effect on dopamine agonist-induced rotation in unilaterally 6-OH-DA-lesioned rat at 0.5 mg/kg, ip; Compound 35 was injected subcutaneously at 75 mg/kg. The format is functional. The gist of the method: as §3
The subject of assay [10] is Rattus norvegicus. The assay is described as follows: Percent decrease on dopamine agonist-induced rotation in unilaterally 6-OH-DA-lesioned rat at 0.25 mg/kg. The assay is classed as functional. The gist of the method:
as §3

In assay [11] the test system is Rattus norvegicus. The assay is described as follows: Percent decrease on dopamine agonist-induced rotation in unilaterally 6-OH-DA-lesioned rat at 0.5 mg/kg. The assay is classed as functional. In short, it runs like this: as §3
Assay [12] relates to Rattus norvegicus. The assay is described as follows: Effect on dopamine agonist-induced rotation in unilaterally 6-OH-DA-lesioned rat at 0.25 mg/kg, ip; Compound 35 was injected subcutaneously at 75 mg/kg. The assay is classed as functional. In short, it runs like this:
as §3

The test system of assay [13] is Rattus norvegicus. The experiment in a line: Percent decrease on dopamine agonist-induced rotation in unilaterally 6-OH-DA-lesioned rat at 0.1 mg/kg. The assay is classed as functional. In short, it runs like this: as §3
The test system of assay [14] is Rattus norvegicus. The assay is described as follows: Inhibition of the 6-OHDA-induced Hypokinesia in rat, at 10 mg/Kg sc, expressed as cumulative ambulation score. The format is functional. The gist of the method:
as §1

Assay [15] is filed under the species Rattus norvegicus. The experiment in a line: Duration of activity was determined. The assay is classed as functional. In short, it runs like this: as §2
Assay [16] relates to Rattus norvegicus. The experiment in a line: Rotational behavior induced by the compound in rats with a unilateral 6-OHDA-induced lesion of the Nigro-striatal dopamine, at 8 mg/Kg sc. The format is functional. The gist of the method: as §2
Assay [17] has as its system Rattus norvegicus. The assay is described as follows: Inhibition of the 6-OHDA-induced Hypokinesia in rat, at 25 mg/Kg sc, expressed as cumulative ambulation score. The assay is classed as functional. In short, it runs like this:
as §1

The test system of assay [18] is Rattus norvegicus. The assay is described as follows: Rotational behavior induced by the compound in rats with a unilateral 6-OHDA-induced lesion of the Nigro-striatal dopamine, at 50 mg/Kg sc; duration of activity=6 hr. The format is functional. The gist of the method:
as §2

Assay [19] has as its system Rattus norvegicus. The assay is described as follows: Rotational behavior induced by the compound in rat with a unilateral 6-OHDA-induced lesion of the Nigro-striatal dopamine, at 25 mg/Kg sc; duration of activity=4 hr. The assay is classed as functional. The gist of the method:
as §2

In assay [20] the test system is Rattus norvegicus. The experiment in a line: Rotational behavior induced by the compound in rat with a unilateral 6-OHDA-induced lesion of the Nigro-striatal dopamine, at 75 mg/Kg sc. The assay is classed as functional. In short, it runs like this:
as §2

Assay [21] has as its system Rattus norvegicus. The experiment in a line: Inhibition of the 6-OHDA-induced Hypokinesia in rat, at 25 mg/Kg sc, expressed as cumulative ambulation score; inactive. The assay is classed as functional, organism-based. In short, it runs like this: as §1
For assay [22], the system named is Rattus norvegicus. The assay is described as follows: Rotational behavior induced by the compound in rat with a unilateral 6-OHDA-induced lesion of the Nigro-striatal dopamine, at 50 mg/Kg sc; duration of activity=6 hr. The format is functional. The gist of the method:
as §2

SMILES strings stand for the structures. Active and inactive are the calls of the source. The calls are words filed in the database; no cut-off is given here.

For `CCOCCN1CCN(c2cccccc2=O)CC1.O=C(O)/C=C\C(=O)O`, the Score in the assay on Rattus norvegicus [1] came to 67.

As for `O=c1ccc(Cl)ccc1N1CCN(CCO)CC1`, the Score result with Rattus norvegicus [2] was “inactive”.

`Br.O=c1c(Br)ccccc1N1CCN(CCO)CC1` displayed a Score in the assay with Rattus norvegicus [1] of 136.

On to `O=c1cccccc1N1CCN(CCCO)CC1`, for which the Score in the assay with Rattus norvegicus [1] was determined as 71.

As for `CN1CCN(c2ccccc2)CC1`, the Score result in the assay on Rattus norvegicus [2] is “inactive”.

Consider `CN1CCN(c2cccccc2=O)CC1.O=C(O)/C=C\C(=O)O`, for which the Score in the assay with Rattus norvegicus [3] was found to be 2842; in the assay with Rattus norvegicus [5] it was 1814; with Rattus norvegicus [6] it was 551; in the assay with Rattus norvegicus [1], 278. Besides, the Duration of action in the assay filed under Rattus norvegicus [4] was determined as 9 h.

With `O=C1CCCCCC1N1CCN(CCO)CC1` (stereo not given), the Score entry in the assay on Rattus norvegicus [2] was “inactive”.

In the assay on Rattus norvegicus [1], `O=c1cccccc1N1CCNCC1` came in with a Score of 55.

As to `O=C(CCCN1CCC(O)(c2ccc(Cl)cc2)CC1)c1ccc(F)cc1` [HALOPERIDOL], in the assay with Rattus norvegicus [7], the P result is “inactive”. Further, the “Total no. of turns” value is recorded as 1626 with Rattus norvegicus [8], 567 in the assay on Rattus norvegicus [9] and 1055 in the assay with Rattus norvegicus [12]. Besides, the Decrease in the assay on Rattus norvegicus [10] was -56%; in the assay with Rattus norvegicus [11] it was -77%; with Rattus norvegicus [13], -33%.

For the compound `CC(C)C[C@H]1C(=O)N2CCC[C@H]2[C@]2(O)O[C@](NC(=O)[C@@H]3C=C4c5cccc6[nH]c(Br)c(c56)C[C@H]4N(C)C3)(C(C)C)C(=O)N12` [BROMOCRIPTINE], the Score turned out to be 112 in the assay with Rattus norvegicus [14] and 4868 with Rattus norvegicus [16]. For the same compound, the Duration of action in the assay filed under Rattus norvegicus [15] is 18 h.

Take `CN1CCC(c2cccccc2=O)CC1`: the Score entry with Rattus norvegicus [2] was “inactive”.

In the assay on Rattus norvegicus [17], `CC(C)CN1CCN(c2cccccc2=O)CC1.O=C(O)/C=C\C(=O)O` gave a Score of 372.

For the compound `NC(=O)CN1CCN(c2cccccc2=O)CC1`, the Score entry in the assay with Rattus norvegicus [2] is “inactive”.

For `CC(=O)NCCN1CCN(c2cccccc2=O)CC1`, the Score result in the assay on Rattus norvegicus [2] is “inactive”.

Take `CC(=O)OCCN1CCN(c2cccccc2=O)CC1`: the Score with Rattus norvegicus [18] turned out to be 1485; in the assay with Rattus norvegicus [19], 743; with Rattus norvegicus [20], 3640; in the assay with Rattus norvegicus [17], 106; with Rattus norvegicus [1], 232. Moreover, the Duration of action in the assay filed under Rattus norvegicus [4] came to 10 h.

For `O=c1cccccc1N1CCN(CC(O)CO)CC1` (stereo not given), in the assay with Rattus norvegicus [1], the Score is reported as 58.

With `O=c1cccccc1N1CCN(CCOc2ccccc2)CC1`, the Score result in the assay on Rattus norvegicus [2] was “inactive”.

For `OCCN1CCN(c2ccccc2)CC1`, the Score result in the assay on Rattus norvegicus [2] is “inactive”.

In the case of `CC(O)CN1CCN(c2cccccc2=O)CC1` (stereo not given), the Score in the assay on Rattus norvegicus [17] is given as 190; in the assay on Rattus norvegicus [1], 400.

Regarding `CC(CO)N1CCN(c2cccccc2=O)CC1` (stereo not given), in the assay with Rattus norvegicus [21], the Score entry was “inactive”.

With `CC(C)(C)C(=O)OCCN1CCN(c2cccccc2=O)CC1.O=C(O)/C=C\C(=O)O`, the Score in the assay on Rattus norvegicus [1] is given as 137.

Take `CCN1CCN(c2cccccc2=O)CC1`: in the assay on Rattus norvegicus [1], the Score is on record as 70.

In the case of `CN1CCCN(c2cccccc2=O)CC1`, in the assay with Rattus norvegicus [2], the Score result is “inactive”.

As to `O=c1cccccc1N1CCN(CCO)CC1`, the Score was 1378 with Rattus norvegicus [22]; 369 in the assay on Rattus norvegicus [19]; 4582 with Rattus norvegicus [20]; 88 in the assay with Rattus norvegicus [17]; 187 with Rattus norvegicus [1]. The compound also registered a Duration of action in the assay listed under Rattus norvegicus [4] of 12 h.

Take `CC(C)N1CCN(c2cccccc2=O)CC1`: in the assay on Rattus norvegicus [1], the Score came out at 431.

Turning to `CC1CCN(c2cccccc2=O)CC1`, in the assay on Rattus norvegicus [2], the Score entry is “inactive”.

Take `CCOC(=O)CN1CCN(c2cccccc2=O)CC1`: the Score entry in the assay with Rattus norvegicus [2] is “inactive”.

With `CC(O)C(C)N1CCN(c2cccccc2=O)CC1` (stereo not given), the Score result in the assay with Rattus norvegicus [21] was “inactive”.

`CCCN1CCN(c2cccccc2=O)CC1` yielded a Score with Rattus norvegicus [1] of 159.

For the compound `N#CCN1CCN(c2cccccc2=O)CC1`, the Score in the assay with Rattus norvegicus [1] is given as 126.

Take `CCCCN1CCN(c2cccccc2=O)CC1`: the Score entry in the assay with Rattus norvegicus [2] is “inactive”.

For the compound `CC(C)(C)N1CCN(c2cccccc2=O)CC1`, the Score entry in the assay on Rattus norvegicus [2] is “inactive”.

Source of the values: ChEMBL document CHEMBL1122686, “Troponoids. 6. Troponylpiperazines: a new class of dopamine agonists” (1984).
